Test results taken from ChEMBL document CHEMBL4330069, “Boosting the efficacy of anti-MRSA β-lactam antibiotics via an easily accessible, non-cytotoxic and orally bioavailable FtsZ inhibitor” (Eur J Med Chem, 2019).
Converted amounts (≈) assume the structure as drawn.

Key:
Staphylococcus aureus [1] = assay: Synergistic antibacterial activity against multidrug-resistant Staphylococcus aureus isolate 358 in presence of methicillin by broth microdilution assay; format: functional
Staphylococcus aureus [2] = assay: Synergistic antibacterial activity against multidrug-resistant Staphylococcus aureus isolate 3267 assessed as fractional Inhibitory concentration index in presence of meropenem by broth microdilution assay; format: functional
Staphylococcus aureus [3] = assay: Synergistic antibacterial activity against multidrug-resistant Staphylococcus aureus isolate 2919 in presence of meropenem by broth microdilution assay; format: functional
How it was run: (§1)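 CLSI broth microdilution on clinical MRSA isolates. MICs were measured for the β-lactam alone, the test agent alone and the two combined. Compounds were dissolved in DMSO, and growth inhibition was scored by eye. FIC index is the sum, over both agents, of MIC in combination divided by MIC alone. An FIC index ≤0.5 was taken as synergy.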

Staphylococcus aureus [4] = assay: Synergistic antibacterial activity against multidrug-resistant Staphylococcus aureus isolate 200 assessed as fractional Inhibitory concentration index in presence of methicillin by broth microdilution assay; format: functional
Staphylococcus aureus [5] = assay: Antibacterial activity against multidrug-resistant Staphylococcus aureus isolate 2919 by broth microdilution assay; format: functional
How it was run: (§2)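 Broth microdilution MIC per CLSI guidelines against clinical MRSA isolates, for β-lactams and test compound alone and in combination. Compounds were dissolved in DMSO. Growth was read by eye, in duplicate. FIC index = FIC(compound) + FIC(drug); synergy defined as FIC index ≤0.5.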

Staphylococcus aureus [6] = assay: Synergistic antibacterial activity against multidrug-resistant Staphylococcus aureus isolate 200 in presence of amoxicillin by broth microdilution assay; format: functional
How it was run: (§3)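 Clinical MRSA isolate panel; compound and β-lactam tested alone and in combination by CLSI broth microdilution, compounds dissolved in DMSO, growth inhibition scored by eye, run in duplicate. FIC index = FIC(compound) + FIC(drug), each the MIC in combination divided by the MIC alone; an index ≤ 0.5 was called synergy.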

Staphylococcus aureus [7] = assay: Synergistic antibacterial activity against multidrug-resistant Staphylococcus aureus isolate 2224 in presence of amoxicillin by broth microdilution assay; format: functional; how it was run: as §3
Staphylococcus aureus [8] = assay: Synergistic antibacterial activity against multidrug-resistant Staphylococcus aureus isolate 3589 in presence of cefuroxime by broth microdilution assay; format: functional
Staphylococcus aureus [9] = assay: Synergistic antibacterial activity against multidrug-resistant Staphylococcus aureus isolate 254 assessed as fractional Inhibitory concentration index in presence of meropenem by broth microdilution assay; format: functional
Staphylococcus aureus [10] = assay: Antibacterial activity against multidrug-resistant Staphylococcus aureus isolate 1136 by broth microdilution assay; format: functional; how it was run: as §2
Staphylococcus aureus [11] = assay: Synergistic antibacterial activity against multidrug-resistant Staphylococcus aureus isolate 1717 in presence of cefuroxime by broth microdilution assay; format: functional; how it was run: as §3
Staphylococcus aureus [12] = assay: Synergistic antibacterial activity against multidrug-resistant Staphylococcus aureus isolate 2895 assessed as fractional Inhibitory concentration index in presence of methicillin by broth microdilution assay; format: functional
Staphylococcus aureus [13] = assay: Synergistic antibacterial activity against multidrug-resistant Staphylococcus aureus isolate 256 in presence of cefuroxime by broth microdilution assay; format: functional; how it was run: as §1
Staphylococcus aureus [14] = assay: Synergistic antibacterial activity against multidrug-resistant Staphylococcus aureus isolate 1749 assessed as fractional Inhibitory concentration index in presence of cefuroxime by broth microdilution assay; format: functional
How it was run: (§4)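 CLSI broth microdilution run on clinical MRSA isolates with each β-lactam alone, the test agent alone, and the two combined; agents dissolved in DMSO. Growth inhibition was read by eye. FIC index = FIC(compound) + FIC(β-lactam), where each FIC is the MIC in combination divided by the MIC alone. An index ≤0.5 was taken as synergy.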

Staphylococcus aureus [15] = assay: Synergistic antibacterial activity against multidrug-resistant Staphylococcus aureus isolate 1449 in presence of cloxacillin by broth microdilution assay; format: functional; how it was run: as §3
Staphylococcus aureus [16] = assay: Synergistic antibacterial activity against multidrug-resistant Staphylococcus aureus isolate 3332 in presence of meropenem by broth microdilution assay; format: functional; how it was run: as §1
Staphylococcus aureus [17] = assay: Synergistic antibacterial activity against multidrug-resistant Staphylococcus aureus isolate 2919 assessed as fractional Inhibitory concentration index in presence of cefuroxime by broth microdilution assay; format: functional
Staphylococcus aureus [18] = assay: Antibacterial activity against multidrug-resistant Staphylococcus aureus isolate 2973 by broth microdilution assay; format: functional; how it was run: as §2
Staphylococcus aureus [19] = assay: Synergistic antibacterial activity against multidrug-resistant Staphylococcus aureus isolate 2516 in presence of amoxicillin by broth microdilution assay; format: functional; how it was run: as §3
Staphylococcus aureus [20] = assay: Synergistic antibacterial activity against multidrug-resistant Staphylococcus aureus isolate 3267 in presence of cloxacillin by broth microdilution assay; format: functional; how it was run: as §1
Staphylococcus aureus [21] = assay: Synergistic antibacterial activity against multidrug-resistant Staphylococcus aureus isolate 254 assessed as fractional Inhibitory concentration index in presence of cloxacillin by broth microdilution assay; format: functional
Staphylococcus aureus [22] = assay: Synergistic antibacterial activity against multidrug-resistant Staphylococcus aureus isolate 3332 in presence of cloxacillin by broth microdilution assay; format: functional; how it was run: as §1
Staphylococcus aureus [23] = assay: Synergistic antibacterial activity against multidrug-resistant Staphylococcus aureus isolate 774 in presence of amoxicillin by broth microdilution assay; format: functional
Staphylococcus aureus [24] = assay: Synergistic antibacterial activity against multidrug-resistant Staphylococcus aureus isolate 2973 in presence of methicillin by broth microdilution assay; format: functional; how it was run: as §1
Staphylococcus aureus [25] = assay: Synergistic antibacterial activity against multidrug-resistant Staphylococcus aureus isolate 1749 in presence of amoxicillin by broth microdilution assay; format: functional; how it was run: as §3
Staphylococcus aureus [26] = assay: Synergistic antibacterial activity against multidrug-resistant Staphylococcus aureus isolate 2224 in presence of methicillin by broth microdilution assay; format: functional; how it was run: as §3
Staphylococcus aureus [27] = assay: Synergistic antibacterial activity against multidrug-resistant Staphylococcus aureus isolate 1136 in presence of cloxacillin by broth microdilution assay; format: functional; how it was run: as §3
Staphylococcus aureus [28] = assay: Antibacterial activity against Staphylococcus aureus ATCC 29213 after 20 hrs; format: functional; conditions: ATCC 29213, 20 h
How it was run: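 Broth microdilution MIC per CLSI guidelines, compounds dissolved in DMSO. Resistant mutants were selected by serial passage of ATCC 29213 in LB at 37 °C with shaking at 250 rpm. Each 20 h culture started at half the MIC, and the concentration was doubled at each transfer. Growth inhibition was read by eye, in duplicate.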

[29] = Half life in Sprague-Dawley rat at 1 mg/kg, iv by UPLC-MS/MS analysis; format: ADME, organism-based; conditions: in vivo
How it was run: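 Male Sprague–Dawley rats (250-280 g) dosed IV at 1 mg/kg or by oral feeding at 50 mg/kg. Jugular blood taken from 5 to 420 min (IV) or 2 to 600 min (oral). Plasma proteins precipitated with methanol, then analysed by UPLC-MS/MS with positive ESI. Parameters from non-compartmental analysis.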

Staphylococcus aureus [30] = assay: Synergistic antibacterial activity against multidrug-resistant Staphylococcus aureus isolate 200 assessed as fractional Inhibitory concentration index in presence of meropenem by broth microdilution assay; format: functional; how it was run: as §4
Staphylococcus aureus [31] = assay: Synergistic antibacterial activity against multidrug-resistant Staphylococcus aureus isolate 3411 in presence of amoxicillin by broth microdilution assay; format: functional; how it was run: as §1
Staphylococcus aureus [32] = assay: Synergistic antibacterial activity against multidrug-resistant Staphylococcus aureus isolate 3332 in presence of amoxicillin by broth microdilution assay; format: functional; how it was run: as §1
Staphylococcus aureus [33] = assay: Synergistic antibacterial activity against multidrug-resistant Staphylococcus aureus isolate 3589 assessed as fractional Inhibitory concentration index in presence of meropenem by broth microdilution assay; format: functional
Staphylococcus aureus [34] = assay: Synergistic antibacterial activity against multidrug-resistant Staphylococcus aureus isolate 3580 in presence of cloxacillin by broth microdilution assay; format: functional
Staphylococcus aureus [35] = assay: Synergistic antibacterial activity against multidrug-resistant Staphylococcus aureus isolate 2516 assessed as fractional Inhibitory concentration index in presence of cefuroxime by broth microdilution assay; format: functional; how it was run: as §4

Q: With `CCCCCCCCCNc1ccc(F)c(C(N)=O)c1F` as the compound, how does the MIC (Staphylococcus aureus [1]) read?
A: 2 µg/mL

Q: And the “fractional inhibitory concentration index (FICI)” value (Staphylococcus aureus [2])?
A: 4

Q: And the MIC (Staphylococcus aureus [3])?
A: 4 µg/mL

Q: What about the “fractional inhibitory concentration index (FICI)” value (Staphylococcus aureus [4]) of the same compound?
A: 0.3

Q: And the MIC (Staphylococcus aureus [5])?
A: 16 µg/mL (≈ 53.6 µM)

Q: And the MIC (Staphylococcus aureus [6])?
A: 8 µg/mL

Q: And the MIC (Staphylococcus aureus [7])?
A: 64 µg/mL

Q: And the MIC (Staphylococcus aureus [8])?
A: 2 µg/mL

Q: And the “fractional inhibitory concentration index (FICI)” value (Staphylococcus aureus [9])?
A: 1.5

Q: And the MIC (Staphylococcus aureus [10])?
A: 16 µg/mL (≈ 53.6 µM)

Q: What about the MIC (Staphylococcus aureus [11]) of the same compound?
A: 2 µg/mL

Q: And the “fractional inhibitory concentration index (FICI)” value (Staphylococcus aureus [12])?
A: 0.3

Q: And the MIC (Staphylococcus aureus [13])?
A: 2 µg/mL

Q: And the “fractional inhibitory concentration index (FICI)” value (Staphylococcus aureus [14])?
A: 1.1

Q: What about the MIC (Staphylococcus aureus [15]) of the same compound?
A: 0.5 µg/mL

Q: What about the MIC (Staphylococcus aureus [16]) of the same compound?
A: 4 µg/mL

Q: What about the “fractional inhibitory concentration index (FICI)” value (Staphylococcus aureus [17]) of the same compound?
A: 0.3

Q: And the MIC (Staphylococcus aureus [18])?
A: 128 µg/mL (≈ 429 µM)

Q: What about the MIC (Staphylococcus aureus [19]) of the same compound?
A: 8 µg/mL

Q: What about the MIC (Staphylococcus aureus [20]) of the same compound?
A: 1 µg/mL

Q: And the “fractional inhibitory concentration index (FICI)” value (Staphylococcus aureus [21])?
A: 0.2

Q: And the MIC (Staphylococcus aureus [22])?
A: 2 µg/mL

Q: And the MIC (Staphylococcus aureus [23])?
A: 8 µg/mL

Q: What about the MIC (Staphylococcus aureus [24]) of the same compound?
A: 4 µg/mL

Q: And the MIC (Staphylococcus aureus [25])?
A: 2 µg/mL

Q: And the MIC (Staphylococcus aureus [26])?
A: 2 µg/mL

Q: And the MIC (Staphylococcus aureus [27])?
A: 2 µg/mL

Q: And the MIC (Staphylococcus aureus [28])?
A: 1 µg/mL (≈ 3.35 µM)

Q: And the half-life [29]?
A: 5.5 h

Q: And the “fractional inhibitory concentration index (FICI)” value (Staphylococcus aureus [30])?
A: 8

Q: What about the MIC (Staphylococcus aureus [31]) of the same compound?
A: 4 µg/mL

Q: And the MIC (Staphylococcus aureus [32])?
A: 8 µg/mL

Q: And the “fractional inhibitory concentration index (FICI)” value (Staphylococcus aureus [33])?
A: 1.5

Q: And the MIC (Staphylococcus aureus [34])?
A: 1 µg/mL

Q: And the “fractional inhibitory concentration index (FICI)” value (Staphylococcus aureus [35])?
A: 0.1
